High-throughput results deposited in PubChem BioAssay by several laboratories.
Runt-CBFb FRET: inhibitors of RUNX1 Runt–CBFb binding, primary screen, biochemical, FRET, Cerulean-Runt, Venus-CBFb, uHTS; Runt-related transcription factor 1 (Homo sapiens) + Core-binding factor subunit beta …; Cerulean-Runt/Venus-CBFb FRET ratio 530/480, 1 h; inhibition, % at 20 µM; hit rate 0.46% among 220,000; AID 1496, 2009;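 active = inhibition over about 50% at 20 µM in the single-dose screen, limit read from the data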;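 note: 0% = DMSO wells and 100% = excess unlabeled CBFb competitor control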
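Reagent – Venus-CBFb binding partner, 100 nM · Assay system – Cerulean-tagged RUNX1 Runt domain (FRET donor) fusion protein · Input – 100 nM per protein · Incubation – two 1 h room-temperature incubations shielded from light · Measured by – FRET fluorescence · Medium – Tris buffer pH 7.5 with salts and BSA · Benchmarks – unlabeled CBFb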
Hck Nef HTS: inhibitors of Nef-activated human Hck kinase, primary screen, biochemical, Z-Lyte FRET, 384-well, Hck-YEEI | AID 463187, 2010 | inhibition, % at 20 µM | Recombinant Hck-YEEI plus Nef, Z-Lyte FRET kinase assay | hit rate 0.68% among 220,000;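 active = Hck-Nef kinase inhibition above about 50%, limit read from the data; inactive = inhibition below that limit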;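 note: 0% = DMSO with Hck plus Nef and 100% = Hck alone without Nef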
Target sequence (P08631 whole entry, looked up): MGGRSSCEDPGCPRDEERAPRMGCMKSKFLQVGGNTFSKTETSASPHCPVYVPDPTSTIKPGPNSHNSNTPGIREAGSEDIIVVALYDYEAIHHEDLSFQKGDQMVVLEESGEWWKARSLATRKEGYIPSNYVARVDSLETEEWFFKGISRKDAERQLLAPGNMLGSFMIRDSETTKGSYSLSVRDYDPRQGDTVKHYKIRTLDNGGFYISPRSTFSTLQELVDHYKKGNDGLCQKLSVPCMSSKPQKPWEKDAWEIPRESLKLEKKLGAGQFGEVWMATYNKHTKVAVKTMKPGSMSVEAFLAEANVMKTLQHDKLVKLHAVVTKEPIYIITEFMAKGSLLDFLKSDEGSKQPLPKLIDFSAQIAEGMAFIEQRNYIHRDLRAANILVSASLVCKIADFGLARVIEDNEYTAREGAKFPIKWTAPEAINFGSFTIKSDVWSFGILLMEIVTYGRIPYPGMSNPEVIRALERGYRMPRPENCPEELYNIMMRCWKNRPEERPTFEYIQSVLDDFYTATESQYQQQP
Runt-SMMHC FRET: inhibitors of RUNX1 Runt–CBFb-SMMHC binding, primary screen, biochemical, FRET, Cerulean-Runt, Venus-CBFb-SMMHC, uHTS. Runt-related transcription factor 1 (Homo sapiens) + Core-binding factor subunit beta …. Cerulean-Runt/Venus-CBFb-SMMHC FRET ratio 530/480, 1 h. inhibition, % at 20 µM. hit rate 0.74% among 220,000;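 active = mean inhibition across duplicate retests at 20 µM reaching about 50%, limit read from the data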;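 note: 0% = DMSO wells and 100% = wells with excess untagged CBFb-SMMHC; inhibitors lower the FRET ratio by blocking Runt binding to CBFb-SMMHC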
RanGTP-Imp inh: inhibitors of RanGTP-importin-beta interaction, primary screen, biochemical, FRET, CFP-Ran, YFP-importin-beta, homogeneous; hit rate 1.1% among 300,000; inhibition, % (no concentration beside the values); cell-free CFP-Ran/YFP-importin-beta FRET ratio; AID 2216, 2009; Ran GTPase (GTP-bound) - importin-beta complex;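 active = more than half of the replicate wells show a fall in the fluorescence ratio signal beyond about 16%, limit read from the data, passing the limit was not always enough; inconclusive = exactly half of the replicate wells pass the set limit; inactive = fewer than half of replicates pass the limit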;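 note: 0% = DMSO wells and 100% = Ran loaded with GDP instead of GTP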
CaV13 FRET inh: Disruptors of the CACNA1D IQ motif to Ca2+-dependent inactivation inhibitor domain association, primary screening, Förster resonance energy transfer in intact living …; hit rate 0.098% among 340,000; HEK cells, CFP/YFP FRET ICDI-IQ, plate reader, 10 min; percent FRET-ratio fall versus neutral wells; inhibition, % at 12.3 µM;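 active = mean replicate inhibition of at least 30% and at least 1% of replicates passing that level; inconclusive = only one of the two criteria is met; inactive = neither criterion is met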;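 note: 0% = median of the neutral control wells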
Runt-CBFb TRFRET: inhibitors of RUNX1 Runt–CBFb binding, biochemical, TR-FRET; shares compounds with Runt-CBFb FRET; TR-FRET RUNX1 Runt domain-CBFb binding; inhibition, % at 20 µM; hit rate 20% among 480; AID 1502, 2009; in the data active = inhibition above about 40%
An asterisk follows results filed as active. Most compounds without a hit are left out; they make up all but 1.5% or so of the library.

COc1ccc(-n2nnnc2Sc2ccc(S(=O)(=O)N3CCOCC3)cn2)cc1 was read as Runt-CBFb FRET 57*, Runt-SMMHC FRET 35, RanGTP-Imp inh 1 and Runt-CBFb TRFRET -39.
Screening CC(NC(=O)OC(C)(C)C)C(=O)Oc1ccc2ccc(=O)oc2c1 (stereo unspecified) returned Runt-CBFb FRET 68*, Hck Nef HTS 74*, Runt-SMMHC FRET 113*, CaV13 FRET inh -1 and Runt-CBFb TRFRET 36.
`Cc1cc(C)nc(SCC(=O)c2cc3ccccc3oc2=O)n1` gave Runt-CBFb FRET 54*, Hck Nef HTS 15, Runt-SMMHC FRET 26, RanGTP-Imp inh -1, CaV13 FRET inh -7 and Runt-CBFb TRFRET 14.
`CC(=O)Oc1ccc2ccc(=O)oc2c1` gave Runt-CBFb FRET 51*, Hck Nef HTS 122*, Runt-SMMHC FRET 85*, RanGTP-Imp inh 13 and Runt-CBFb TRFRET 39.
For Oc1ccccc1-c1csc(-c2ccccc2)n1 the results were Runt-CBFb FRET -1, Hck Nef HTS -10, Runt-SMMHC FRET -2, RanGTP-Imp inh 1 and CaV13 FRET inh -6.
Screening CC1(C)CSC(=NCCc2ccccc2)N1 returned RanGTP-Imp inh 6 and CaV13 FRET inh -3.
`COc1cc(NC(=O)c2n[nH]c(=O)c3ccccc23)cc(OC)c1` gave Runt-CBFb FRET 0, Hck Nef HTS 26, Runt-SMMHC FRET 3, RanGTP-Imp inh -8 and CaV13 FRET inh 5.
`Cn1c(=O)[nH]c(=O)c2c1nc(SCCN1CCCCC1)n2CCCc1ccccc1` gave Runt-CBFb FRET 52*, Hck Nef HTS 1, Runt-SMMHC FRET 47 and Runt-CBFb TRFRET inactive.
`CC(C)(C)C(=O)CSc1ncccn1` gave Runt-CBFb FRET 58*, Hck Nef HTS 21, Runt-SMMHC FRET 42, RanGTP-Imp inh 5, CaV13 FRET inh 1 and Runt-CBFb TRFRET 70*.
For Cc1cc(N2C(=O)C=CC2=O)c([N+](=O)[O-])cc1C the results were Runt-CBFb FRET 53*, Hck Nef HTS 3, Runt-SMMHC FRET 66 and Runt-CBFb TRFRET 35.
CCC(C)(C)n1nnnc1C(c1ccc2ncccc2c1)N1CCN(c2ccc(O)cc2)CC1 (stereo unspecified) was read as Runt-CBFb FRET 54*, Hck Nef HTS 8, Runt-SMMHC FRET -1, RanGTP-Imp inh -1, CaV13 FRET inh -7 and Runt-CBFb TRFRET 29.
`CCCCc1cc(=O)oc2c(CN(C)C)c(O)c(Cl)cc12` gave Runt-CBFb FRET 75*, Hck Nef HTS 117*, Runt-SMMHC FRET 156*, CaV13 FRET inh -3 and Runt-CBFb TRFRET -7.
`Cc1ncoc1C(=O)Nc1ncc([N+](=O)[O-])s1` gave Runt-CBFb FRET 64*, Hck Nef HTS -55, Runt-SMMHC FRET 27, RanGTP-Imp inh 1, CaV13 FRET inh -6 and Runt-CBFb TRFRET 20.
Screening NS(=O)(=O)c1ccc(NC(=S)NC(=O)C2CCCCC2)cc1 returned Runt-CBFb FRET 2, Hck Nef HTS 27, Runt-SMMHC FRET 0, RanGTP-Imp inh 1 and CaV13 FRET inh -5.
`CCOC(=O)N1CCC(NC(=O)c2ccc3c(c2)N(C)CCS3)CC1` gave Runt-CBFb FRET 67*, Hck Nef HTS 0, CaV13 FRET inh -4 and Runt-CBFb TRFRET 50*.
Screening CC(Sc1nccn1C)C(=O)NC1(C#N)CCCCC1 (stereo unspecified) returned CaV13 FRET inh -6.
COc1ccccc1CCn1c(N)c(C#N)c2nc3ccccc3nc21 was read as Runt-CBFb FRET 80*, Hck Nef HTS 16, Runt-SMMHC FRET 140*, RanGTP-Imp inh 56*, CaV13 FRET inh -2 and Runt-CBFb TRFRET 37.
`CCN(CC)c1ccc(/C=C(/C#N)C(=O)NC(C)C)o1` gave Runt-CBFb FRET -5, Hck Nef HTS 18, Runt-SMMHC FRET -2, RanGTP-Imp inh -2 and CaV13 FRET inh inconclusive.
For CCc1ccc(N2C=C(C(=O)OC)C(c3ccccc3F)C(C#N)=C2N)cc1 (stereo unspecified) the results were CaV13 FRET inh -8.
Screening COc1ccc(/C=N/NC(=O)c2nc(-c3ccccc3)n(-c3ccccc3)n2)cc1OC returned Runt-CBFb FRET 76*, Hck Nef HTS 0, Runt-SMMHC FRET -5, RanGTP-Imp inh 1, CaV13 FRET inh -5 and Runt-CBFb TRFRET -10.
Screening O=C(c1ccccc1)c1ccccc1N1C(=O)C=CC1=O returned Runt-CBFb FRET 64*, Hck Nef HTS -168, Runt-SMMHC FRET 70*, RanGTP-Imp inh 1, CaV13 FRET inh -2 and Runt-CBFb TRFRET 14.
`COc1cccc(NC(=O)c2ccccc2Br)c1` gave RanGTP-Imp inh -5 and CaV13 FRET inh -4.
For Cc1c2c(n3c(nc4ccccc43)c1C#N)N(Cc1cccnc1)CC2 the results were Hck Nef HTS 27.
For COc1ccc(Nc2nc(N)nc(CSC(=S)N3CCN(C)CC3)n2)cc1 the results were Runt-CBFb FRET 1, Hck Nef HTS 11, Runt-SMMHC FRET -6, RanGTP-Imp inh 5 and CaV13 FRET inh -3.
S=C1CSc2ccccc2N1 was read as Runt-CBFb FRET 53*, Hck Nef HTS 25, Runt-SMMHC FRET 12, RanGTP-Imp inh 2, CaV13 FRET inh 4 and Runt-CBFb TRFRET 14.
Screening CCOC(=O)C1=C(C)NC(=O)NC1c1ccc(F)cc1 (stereo unspecified) returned Runt-CBFb FRET 1, Hck Nef HTS 1, Runt-SMMHC FRET 1, RanGTP-Imp inh inconclusive and CaV13 FRET inh 0.
Screening Oc1ccc(-c2csc(Nc3ccccn3)n2)cc1 returned RanGTP-Imp inh -2 and CaV13 FRET inh -2.
COCCCNC(=O)c1cc2c(=O)n3cccc(C)c3nc2s1 was read as RanGTP-Imp inh -6 and CaV13 FRET inh -6.
